Measurements from paper PMC4317336 (Journal of controlled release : official journal of the …, 2013).

system: tumor biopsies from stage IV NB patients; experiment: phage overlay binding assay on tumor biopsies from NB patients; settings: human NB sections, compared with Mallory Trichrome histology
Summary of the method: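 Frozen sections (5 μm) from stage IV NB patient tumors in OCT, fixed 10 min at room temperature in 4% paraformaldehyde/PBS, washed twice in PBS, and blocked with serum-free protein block. Sections overlaid 1 h at 4°C with 10⁸ T.U./μl of each phage clone; insertless Fd-Tet phage as negative control. Bound phage detected with anti-bacteriophage antibody plus HRP polymer, then hematoxylin counterstain.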

Substance	tumor component preferentially bound
YEGLISR [Phage #1]	preferentially bind to non-epithelial tumor components
ALAAHKL [Phage #10]	preferentially bind to non-epithelial tumor components
KSFFLSH [Phage #14]	widely recognizes the whole NB masses
WSWPREL [Phage #8]	preferentially bind to non-epithelial tumor components
HSYWLSR [Phage #5]	preferentially bind to non-epithelial tumor components
